The list is not random: actives were taken first. Their share in the collection is about 11%.
Diaphorase inh: diaphorase inhibitors and chemical oxidizers, primary screen, counter-screen for diaphorase-coupled primary assays, biochemical, uHTS, resorufin fluorescence | inhibition, % at 20 µM | 190,000 tested, 0.69% active | AID 1217, 2008 | diaphorase resazurin-to-resorufin fluorescence, NADH, 16 min; bacterial (C. kluyveri) enzyme, not human;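 active = primary screen inhibition at 20 µM above a set limit, cut at about 50% in these data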;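 also: plate controls were DMSO with full reaction for no effect and wells lacking NADH for full effect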
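Test system: Clostridium kluyveri diaphorase enzyme / Quantity: diaphorase at 0.14 U/mL in enzyme working solution / Incubation: 16-min room-temperature incubation before reading / Benchmarks: NADH-free wells as positive control, DMSO-only neutral wells / Signal: resorufin fluorescence 544/590 nm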
WT yeast gro inh: growth inhibition of WT strain, primary screen, mitochondrial fusion inhibitor project, WT and mutant strains, chemical genetic | mitochondrial fusion phenotypic screen | inhibition, % at 10 µM | AID 1362, 2008 | 190,000 tested, 2.1% active; in the data active = inhibition above about 58%; tested in S. cerevisiae
Lmaj promast: Leishmania major promastigote growth inhibition, primary screen; Leishmania major promastigotes, resazurin fluorescence viability; inhibition, % at 10 µM; 200,000 tested, 9% active;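 also: promastigotes grown with compound for 44 hours at 28 °C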
Diaphorase act: compounds boosting diaphorase resazurin reduction – biochemical, uHTS, resorufin fluorescence, counter-screen for diaphorase-coupled primary assays, primary screen. Diaphorase/resazurin coupled assay, 16 min; hits give high values; 1 = vehicle wells, 0 = NADH-free wells. activation factor at 20 µM. 190,000 tested, 0.005% active. AID 1229, 2008;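 active = diaphorase activity raised at least twofold by the compound at 20 µM; inactive = activation factor below 2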
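Material: bacterial diaphorase enzyme (C. kluyveri); amount: enzyme 0.07 U/mL final; reagent: NADH substrate 0.114 mM plus resazurin dye 0.1 mM, final; doses: single compound dose of 20 µM, 1% DMSO final; timing: 16 min enzyme reaction, ambient temperature; measured by: fluorescence of resorufin, 544 nm excitation, 590 nm emission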
G6PDH counter: L. mesenteroides G6PDH inhibitors, counter-screen for G6PDH-coupled screening assays, biochemical, Leuconostoc mesenteroides enzyme | 200,000 tested, 0.12% active | Purified L. mesenteroides G6PDH, diaphorase/resazurin coupled fluorescence, 45 min | inhibition, % at 5 µM | glucose-6-phosphate dehydrogenase [Leuconostoc mesenteroides]
The depositor's hits bear a star; . = not tested or not shown. Rule as the data show it, unless noted: active = inhibition above about 50%; inactive = the rest.

SMILES | Diaphorase inh | WT yeast gro inh | Lmaj promast | Diaphorase act | G6PDH counter
COc1ccc(CCN=c2c([N+](=O)[O-])nn(-c3cccc(C)c3)n2O)cc1OC | 3.2 | 16.5 | 49.8 | 1 | 7.1
CN(NC(=S)Nc1ccc(OC(F)F)cc1)C(=S)Nc1ccc(OC(F)F)cc1 | 18.6 | 65.1* | -5.8 | 0.8 | -9.8
CCOc1ccc(C(c2c(NC(=O)c3ccccc3)sc(C)c2C)N2CCN(C)CC2)cc1 (stereo not drawn) | 9.0 | 77.9* | 51.6* | 0.9 | -5.1
CCO[C@H]1OC(C(=O)N2CCN(Cc3ccc4c(c3)OCO4)CC2)=C[C@@H](c2cn(C(C)=O)c3ccccc23)[C@@H]1CCCO | 36.8 | 7.4 | 47.2 | 0.6 | 14.7
COc1ccc(S(=O)(=O)N2CCC(C(=O)NCC3CCCO3)CC2)cc1 (stereo not drawn) | 9.1 | -1.4 | -8.4 | 0.9 | 10.3
COc1cc(N=C2C(=O)N3c4c(cccc42)C(C)=CC3(C)C)cc(OC)c1 | 24.2 | 1.0 | 61.4* | 0.8 | 17.8
Cc1ccc(OCc2nnnn2-c2ccccc2)cc1 | 17.5 | -2.4 | 0.6 | 0.8 | 11.0
COc1ccc(-n2c(-c3ccccc3)cc3c2CCCC3=O)cc1 | 2.9 | 11.2 | 79.7* | 1 | 3.3
CC(C)(C)c1ccc(C(=O)Nc2cccc([N+](=O)[O-])c2)cc1 | 4.7 | 61.5* | 4.0 | 1 | -5.9
Cc1[nH]n(-c2ccccc2)c(=O)c1C=Nc1cccc2cccnc12 | 16.0 | -6.4 | 64.4* | 0.8 | -8.7
CC(C)CCNC(=O)C(c1ccco1)N(CCCO)C(=O)Cn1nnc(-c2ccc(F)cc2)n1 (stereo not drawn) | 13.5 | -3.9 | -5.0 | 0.9 | 10.1
NNC(=O)c1cc2ccccc2cc1O | 8.7 | 9.1 | 63.8* | 0.9 | -17.2
COC(=O)c1ccc2c(=O)n(CCCCCC(=O)NCCNC(C)=O)c(=O)[nH]c2c1 | 5.4 | 0.9 | -4.2 | 0.9 | 1.7
Cc1[nH]n(-c2ccccc2)c(=O)c1C=NCCc1ccccc1 | 10.2 | -10.7 | -2.4 | 0.9 | 12.6
OC(COc1ccc2ccccc2c1Br)Cn1cnc(-c2ccccc2)c1 (stereo not drawn) | 18.5 | 88.0* | 1.4 | 0.8 | 7.7
CCc1oc2ccccc2c1C(=O)c1cc(Br)c(O)c(Br)c1 | 24.6 | 85.5* | -5.2 | 0.8 | 15.4
O=C(O)c1ccc(Cn2cc(Cl)cn2)cc1 | 18.0 | 3.8 | -2.7 | 0.8 | -3.0
CC(C)OCCCn1c(-c2ccc(Br)cc2)c[nH]c1=S | 25.9 | 31.6 | -5.2 | 0.7 | 0.1
COC(=O)/C=C1\C(=O)N(c2nc3ccc(OC)cc3s2)C(=S)N1c1ccc(F)cc1 | 9.2 | 8.5 | 66.8* | 0.9 | -29.3
CCOc1nc(-c2ccc(Cl)cc2)nc2ccccc12 | 1.6 | 2.3 | -0.8 | 1 | 6.1
CC(C)Cn1c(N)c(C(=O)COC(=O)c2cc(C(F)(F)F)nc3c(C(F)(F)F)cccc23)c(=O)n(C)c1=O | 13.1 | 61.2* | 10.4 | 0.9 | 14.9
Cc1cccc2cc(CN(Cc3cccnc3)C(=O)c3cccs3)c3nnnn3c12 | . | -17.2 | -3.2 | . | 10.4
O=C(Nc1nc(-c2ccccn2)cs1)c1ncc(Cl)c(Cl)c1Cl | -2.3 | 25.6 | 100.5* | 1 | 3.4
NC(=O)CCC(NS(=O)(=O)c1ccc(Cl)cc1)C(=O)NCc1ccc(Cl)cc1 (stereo not drawn) | 8.3 | 3.7 | 60.2* | 0.9 | 0.7
COc1cc(CNC2CCCC2)c(Br)cc1OC1CCCC1 | 13.7 | -12.4 | 36.9 | 0.9 | 6.4
SMILES | Diaphorase inh | WT yeast gro inh | Lmaj promast | Diaphorase act | G6PDH counter
C=CCN1C(=O)C(Cc2ccccc2)SC1=Nc1ccc(C(=O)O)cc1 (stereo not drawn) | 9.7 | -6.1 | 20.8 | 0.9 | 33.1
Cc1ccccc1OCCSCc1nc2ccccc2[nH]1 | 12.5 | 74.6* | 12.5 | 0.9 | 10.9
O=C(NCC(c1cccnc1)N1CCOCC1)c1ccco1 (stereo not drawn) | 5.4 | 71.2* | -0.5 | 0.9 | 4.9
COC(=O)N/N=C/c1ccc([N+](=O)[O-])s1 | 20.7 | 3.4 | 68.8* | 0.8 | 8.3
Cc1cc(C)cc(N/C(N)=N/c2nc(C)cc(C)n2)c1 | -6.2 | 9.3 | 85.0* | 1.1 | -1.5
Cc1ccccc1N1C(=O)C(Oc2ccc(Cl)cc2)C1CNCCCOC(C)C (stereo not drawn) | 9.4 | 32.9 | 93.5* | 0.9 | 4.1
C=CCN1C(=O)C(CC(=O)Nc2ccc(OCCC)cc2)N(CCCN2CCN(Cc3ccccc3)CC2)C1=S (stereo not drawn) | 20.1 | 57.5 | 99.7* | 0.8 | 2.3
CC(C)Oc1ccc(/C=N/NC(N)=S)cc1 | 11.5 | 8.5 | 26.2 | 0.9 | 17.8
O=C(COc1ccccc1C(=O)Nc1ccccc1)NCCc1ccccc1 | 8.5 | 7.9 | -2.5 | 0.9 | 0.1
C/C=C(/C)C(=O)OC1c2c(ccc3ccc(=O)oc23)OC(C)(C)C1OC(C)=O (stereo not drawn) | 4.3 | 17.7 | 67.4* | 1 | 6.5
O=C1CC(c2cc([N+](=O)[O-])ccc2Cl)c2c(ccc3ccccc23)N1 (stereo not drawn) | 21.0 | 5.3 | 92.3* | 0.8 | -38.1
Cc1cc(=O)[nH]c(/N=C(\N)Nc2ccc(SC(F)F)cc2)n1 | -2.2 | -13.8 | -7.5 | 1 | -1.8
COc1ccc(N2C(=O)C3C4C=CC(C4)C3C2=O)c(OC)c1 (stereo not drawn) | 14.0 | 35.0 | 7.6 | 0.9 | -3.0
COc1ccc(-c2n[nH]c(C)c2-c2ccc(Cl)cc2)c(O)c1 | 26.7 | 48.8 | 45.8 | 0.7 | -1.4
CCN(CC)CCOC(=O)c1c(C)oc2ccc(OC)cc12 | 0.9 | 12.2 | 100.3* | 1 | 1.1
O=C(O)c1cc2ccccc2n1-c1ccccc1 | 18.9 | -24.5 | -8.4 | 0.8 | 2.1
O=S(=O)(Cc1cccc(C(F)(F)F)c1)c1ncn[nH]1 | -18.7 | -7.1 | -7.4 | 1.2 | 10.8
Fc1ccc(-n2cc(CNCCc3ccncc3)c(-c3ccccc3Cl)n2)cc1 | -4.5 | 13.7 | 64.0* | 1 | 11.3
CCn1c2ccccc2c2cc(NC(=O)Cc3ccc(S(=O)(=O)N4CCOCC4)s3)ccc21 | 10.7 | -11.6 | 81.2* | 0.9 | -1.7
CCCCn1c(-c2csc3c2CCC(C)C3)n[nH]c1=S (stereo not drawn) | 14.9 | 75.8* | 19.0 | 0.9 | 3.7
CCCCNC(=S)N/N=C/C1=CCC2CC1C2(C)C (stereo not drawn) | 18.6 | 69.8* | 100.1* | 0.8 | 2.1
COc1cc(CN2CCNC(=O)C2CC(=O)O)cc(OC)c1 (stereo not drawn) | 84.6* | 15.3 | -3.1 | 0.2 | -1.3
Cc1ccc(-n2ncc(C(=O)Nc3cc(Cl)ccc3Cl)c2C2CCNCC2)cc1 | 9.2 | 4.8 | -6.8 | 0.9 | 5.0
COc1cc(/C=C/C(=O)c2ccc(O)cc2)ccc1OCC#N | -1.9 | -13.2 | 98.5* | 1 | 6.9
CCCCNC(=O)/C(=C/c1ccccc1)NC(C)=O | 2.9 | -10.3 | 27.9 | 1 | -0.8
Cc1ccccc1/C=N/N1CCN(c2ccccc2)CC1 | 7.5 | -6.0 | -8.1 | 0.9 | 0.5

Source: PubChem (several laboratories)
